From ChEMBL document CHEMBL3612040, “Discovery of Selective Small Molecule Inhibitors of Monoacylglycerol Acyltransferase 3” (J Med Chem, 2015)
Active and inactive are the calls of the source. No cut-off for these calls is given here.

Legend:
[1] = Apparent permeability in RRCK cells; assay type: ADME, cell-based, Canis lupus familiaris, MDCKII-LE; conditions: dog, MDCK
[2] = Intrinsic clearance in human liver microsomes; assay type: ADME; conditions: read-out: CLH
[3] = Lipophilicity, logD of the compound at pH 7.4; assay type: physicochemical; conditions: buffer
How it was run: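 Shake-flask octanol:water partition at pH 7.4, with MS analysis of samples.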

[4] = biological target: T1, Diacylglycerol O-acyltransferase 2 (Homo sapiens, UniProt Q96PD7); test: Inhibition of DGAT2 (unknown origin) using [1-14C]decanoyl-CoA and didecanoyl-sn-glycerol substrates incubated for 40 mins
T1 sequence (Q96PD7 whole entry): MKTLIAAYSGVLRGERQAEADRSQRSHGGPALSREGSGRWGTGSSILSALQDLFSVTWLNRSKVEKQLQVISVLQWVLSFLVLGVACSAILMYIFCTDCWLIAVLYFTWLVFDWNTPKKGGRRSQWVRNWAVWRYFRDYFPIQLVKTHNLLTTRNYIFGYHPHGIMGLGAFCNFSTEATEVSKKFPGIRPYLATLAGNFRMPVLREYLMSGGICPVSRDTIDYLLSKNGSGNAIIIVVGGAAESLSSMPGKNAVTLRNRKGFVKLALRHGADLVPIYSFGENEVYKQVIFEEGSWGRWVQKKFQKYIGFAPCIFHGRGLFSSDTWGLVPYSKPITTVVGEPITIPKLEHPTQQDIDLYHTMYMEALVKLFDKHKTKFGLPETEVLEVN
How it was run: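 DGAT2 membrane fraction (0.01 mg/mL) in 100 mM Hepes-NaOH pH 7.4, 20 mM MgCl2, 200 nM MAFP. Compound first held 20 min with 0.04% fatty-acid-free BSA, then preincubated 120 min at RT with enzyme. Started with 30 µM [1-14C]decanoyl-CoA and 125 µM 1,2-didecanoyl-sn-glycerol; ran 40 min at RT, acid-stopped. Labelled TAG read by scintillation after phase partitioning.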

Cytochrome P450 3A4 = Cytochrome P450 3A4 (Homo sapiens, UniProt P08684); test: Inhibition of human CYP3A4; assay type: ADME
Chain of Cytochrome P450 3A4 (P08684 whole entry): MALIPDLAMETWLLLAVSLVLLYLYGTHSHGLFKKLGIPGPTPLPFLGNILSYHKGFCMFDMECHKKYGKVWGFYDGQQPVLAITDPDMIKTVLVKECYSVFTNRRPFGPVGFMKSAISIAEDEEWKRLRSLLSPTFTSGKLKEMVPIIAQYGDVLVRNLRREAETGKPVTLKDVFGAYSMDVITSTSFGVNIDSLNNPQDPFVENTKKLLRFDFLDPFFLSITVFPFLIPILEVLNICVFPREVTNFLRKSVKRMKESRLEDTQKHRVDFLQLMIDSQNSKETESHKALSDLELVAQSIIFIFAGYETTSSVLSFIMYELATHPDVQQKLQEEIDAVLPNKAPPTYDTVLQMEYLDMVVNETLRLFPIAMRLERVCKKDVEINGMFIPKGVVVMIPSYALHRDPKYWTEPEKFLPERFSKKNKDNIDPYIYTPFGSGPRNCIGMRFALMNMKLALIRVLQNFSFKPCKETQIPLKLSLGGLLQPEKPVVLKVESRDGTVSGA

[5] = Genotoxicity in micronucleus (unknown origin) by micronucleus assay
Cytochrome P450 1A2 = biological target: T2, Cytochrome P450 1A2 (Homo sapiens, UniProt P05177); test: Inhibition of human CYP1A2; assay type: ADME
T2 sequence (P05177 whole entry): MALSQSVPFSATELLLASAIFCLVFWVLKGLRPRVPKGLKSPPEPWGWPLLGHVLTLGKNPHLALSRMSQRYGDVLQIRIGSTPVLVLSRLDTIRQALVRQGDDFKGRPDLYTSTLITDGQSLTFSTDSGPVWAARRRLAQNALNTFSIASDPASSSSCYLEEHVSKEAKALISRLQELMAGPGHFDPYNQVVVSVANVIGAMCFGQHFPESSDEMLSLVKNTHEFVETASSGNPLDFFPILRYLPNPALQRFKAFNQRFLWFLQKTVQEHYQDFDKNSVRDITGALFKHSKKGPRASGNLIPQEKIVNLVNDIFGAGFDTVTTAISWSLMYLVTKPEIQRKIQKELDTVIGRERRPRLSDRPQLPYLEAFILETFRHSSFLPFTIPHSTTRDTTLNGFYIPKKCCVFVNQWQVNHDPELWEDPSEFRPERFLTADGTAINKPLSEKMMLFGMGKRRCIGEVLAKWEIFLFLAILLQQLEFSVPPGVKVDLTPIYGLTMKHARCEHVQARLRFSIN

Cytochrome P450 2C9 = Cytochrome P450 2C9 (Homo sapiens, UniProt P11712); test: Inhibition of human CYP2C9; assay type: ADME
Chain of Cytochrome P450 2C9 (P11712 whole entry): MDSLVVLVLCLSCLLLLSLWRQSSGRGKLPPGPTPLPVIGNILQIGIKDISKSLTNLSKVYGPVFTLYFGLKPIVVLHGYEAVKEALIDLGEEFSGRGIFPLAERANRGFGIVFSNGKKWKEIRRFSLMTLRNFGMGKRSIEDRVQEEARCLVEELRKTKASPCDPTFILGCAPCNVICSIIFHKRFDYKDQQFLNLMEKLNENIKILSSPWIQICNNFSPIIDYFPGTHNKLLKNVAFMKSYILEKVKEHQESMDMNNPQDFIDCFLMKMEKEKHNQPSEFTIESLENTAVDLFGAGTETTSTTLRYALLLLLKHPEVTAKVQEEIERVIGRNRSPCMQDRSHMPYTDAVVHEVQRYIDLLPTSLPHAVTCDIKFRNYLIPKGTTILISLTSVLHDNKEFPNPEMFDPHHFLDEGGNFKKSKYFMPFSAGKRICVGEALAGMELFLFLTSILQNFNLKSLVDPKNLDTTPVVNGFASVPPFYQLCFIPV

[6] = Volume of distribution in mouse at 1 mg/kg, iv; assay type: ADME, organism-based; conditions: in vivo
How it was run: (§1)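 Single 1 mg/kg intravenous dose in mice; systemic clearance, volume of distribution and effective half-life derived from plasma pharmacokinetics.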

[7] = biological target: Voltage-gated inwardly rectifying potassium channel KCNH2 (Homo sapiens, UniProt Q12809); test: Inhibition of human ERG
Chain of Voltage-gated inwardly rectifying potassium channel KCNH2 (Q12809 whole entry): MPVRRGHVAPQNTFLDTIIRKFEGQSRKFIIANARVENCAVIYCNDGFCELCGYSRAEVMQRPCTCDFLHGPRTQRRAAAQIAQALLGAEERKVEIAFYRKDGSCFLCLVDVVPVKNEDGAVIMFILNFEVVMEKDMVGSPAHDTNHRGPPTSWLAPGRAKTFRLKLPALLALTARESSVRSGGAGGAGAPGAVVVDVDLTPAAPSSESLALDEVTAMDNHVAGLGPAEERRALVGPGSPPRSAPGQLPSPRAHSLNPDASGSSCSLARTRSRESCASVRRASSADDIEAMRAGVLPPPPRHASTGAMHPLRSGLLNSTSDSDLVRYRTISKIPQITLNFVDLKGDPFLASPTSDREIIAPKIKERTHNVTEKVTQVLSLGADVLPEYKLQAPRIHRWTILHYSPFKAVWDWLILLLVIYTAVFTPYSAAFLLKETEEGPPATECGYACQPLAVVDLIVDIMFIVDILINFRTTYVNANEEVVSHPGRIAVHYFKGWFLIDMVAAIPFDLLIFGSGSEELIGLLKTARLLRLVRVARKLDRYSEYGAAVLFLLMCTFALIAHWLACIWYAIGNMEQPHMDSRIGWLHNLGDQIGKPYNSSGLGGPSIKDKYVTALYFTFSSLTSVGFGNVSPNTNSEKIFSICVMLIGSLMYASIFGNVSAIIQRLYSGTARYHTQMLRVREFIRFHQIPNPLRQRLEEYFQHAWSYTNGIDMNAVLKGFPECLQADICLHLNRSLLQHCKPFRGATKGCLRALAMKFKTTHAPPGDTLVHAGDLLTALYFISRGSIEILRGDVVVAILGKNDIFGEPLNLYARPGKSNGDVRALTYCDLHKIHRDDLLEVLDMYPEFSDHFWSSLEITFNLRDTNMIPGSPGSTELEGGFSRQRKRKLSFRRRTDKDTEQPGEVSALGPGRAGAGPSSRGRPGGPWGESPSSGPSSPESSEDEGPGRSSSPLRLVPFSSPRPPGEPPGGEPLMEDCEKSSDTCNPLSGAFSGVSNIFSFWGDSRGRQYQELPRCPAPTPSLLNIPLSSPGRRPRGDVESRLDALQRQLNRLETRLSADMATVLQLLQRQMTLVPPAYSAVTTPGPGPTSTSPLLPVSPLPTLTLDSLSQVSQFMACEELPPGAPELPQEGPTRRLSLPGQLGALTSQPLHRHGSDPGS

[8] = Oral bioavailability in mouse at 5 mg/kg; assay type: ADME, organism-based; conditions: in vivo
Mus musculus [9] = test: (§2) Effect on incorporation of glycerol-d8 into triolein in wild type mouse by measuring atom percent excess at 200 mg/kg, po dosed 1 hr before of 100 mg/kg, iv glycerol-d8 and measured 30 mins post glycerol-d8 dosing by LC-MS method; assay type: functional, organism-based
How it was run: (§3)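 Fed mice (wild type or human MOGAT3 transgenic), studied 8 AM–12 PM. Oral dosing in 0.5% methyl cellulose in saline, alone or with DGAT1 inhibitor (30 mg/kg) and DGAT2 inhibitor (10 mg/kg). After 1 h, 100 mg/kg uniformly labelled D8-glycerol (10 mg/mL in saline) given by tail vein. EDTA plasma taken 30 min later; D5-glycerol enrichment in triolein (18:1/18:1/18:1) measured by LC/MS, reported as mean atom percent excess ± SE.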

[10] = Cmax in mouse at 5 mg/kg, po; assay type: ADME, organism-based; design: dose 5 mg/kg, route oral; conditions: in vivo
Cytochrome P450 2D6 = Cytochrome P450 2D6 (Homo sapiens, UniProt P10635); test: Inhibition of human CYP2D6; assay type: ADME
Chain of Cytochrome P450 2D6 (P10635 whole entry): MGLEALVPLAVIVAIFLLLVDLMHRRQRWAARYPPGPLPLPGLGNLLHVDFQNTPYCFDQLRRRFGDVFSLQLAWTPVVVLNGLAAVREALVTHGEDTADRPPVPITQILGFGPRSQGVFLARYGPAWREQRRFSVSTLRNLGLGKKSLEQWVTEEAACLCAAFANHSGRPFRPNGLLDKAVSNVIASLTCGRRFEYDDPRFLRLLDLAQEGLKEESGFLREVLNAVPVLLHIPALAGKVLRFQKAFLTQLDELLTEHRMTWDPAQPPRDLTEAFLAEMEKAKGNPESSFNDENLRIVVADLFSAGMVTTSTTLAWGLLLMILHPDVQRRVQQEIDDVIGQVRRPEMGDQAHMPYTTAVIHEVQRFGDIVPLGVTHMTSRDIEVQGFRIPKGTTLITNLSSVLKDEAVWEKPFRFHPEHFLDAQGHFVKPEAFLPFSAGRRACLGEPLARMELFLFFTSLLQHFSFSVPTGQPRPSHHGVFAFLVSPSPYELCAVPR

Salmonella typhimurium = test: Genotoxicity in Salmonella typhimurium by Amest test; assay type: toxicity, organism-based; conditions: salmonella enterica subsp. enterica serovar typhimurium
Mus musculus [11] = test: (§4) In-vivo inhibition of MGAT3-mediated TAG synthesis in human MGAT3 transgenic mouse assessed as reduction in incorporation of glycerol-d8 in to triolein expressed as atom percent excess at 200 mg/kg, po dosed 1 hr before of 100 mg/kg, iv glycerol-d8 and measured 30 mins post glycerol-d8 dosing and co-treated with 30 mg/kg for DGAT1 inhibitor-12 and 10 mg/kg for DGAT2 inhibitor-13 by LC-MS method; assay type: functional, organism-based
How it was run: (§5)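 Fed mice (wild type or human MOGAT3 transgenic) were studied between 8 AM and 12 PM. Inhibitors were given orally in 0.5% methyl cellulose in saline. After 1 h, D8-glycerol (10 mg/mL in saline) was injected into the tail vein. Blood was taken into EDTA 30 min later and plasma lipids extracted. D5-glycerol in triolein (18:1/18:1/18:1) was measured by LC/MS as atom percent excess, mean ± SE.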

HepG2 = test: Toxicity in human HepG2 cells up to 300 uM incubated for 72 hrs; assay type: cell-based; conditions: hepg2, 72 h
How it was run: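 HepG2 cells incubated with compound up to 300 µM for 72 hours.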

[12] = biological target: T3, Diacylglycerol O-acyltransferase 1 (Homo sapiens, UniProt O75907); test: Inhibition of DGAT1 (unknown origin) assessed as effect on incorporation of [1-14C]decanoyl moiety into TG using [1-14C]decanoyl-CoA and 1,2-didecanoyl-sn-glycerol as substrates
T3 sequence (O75907 whole entry): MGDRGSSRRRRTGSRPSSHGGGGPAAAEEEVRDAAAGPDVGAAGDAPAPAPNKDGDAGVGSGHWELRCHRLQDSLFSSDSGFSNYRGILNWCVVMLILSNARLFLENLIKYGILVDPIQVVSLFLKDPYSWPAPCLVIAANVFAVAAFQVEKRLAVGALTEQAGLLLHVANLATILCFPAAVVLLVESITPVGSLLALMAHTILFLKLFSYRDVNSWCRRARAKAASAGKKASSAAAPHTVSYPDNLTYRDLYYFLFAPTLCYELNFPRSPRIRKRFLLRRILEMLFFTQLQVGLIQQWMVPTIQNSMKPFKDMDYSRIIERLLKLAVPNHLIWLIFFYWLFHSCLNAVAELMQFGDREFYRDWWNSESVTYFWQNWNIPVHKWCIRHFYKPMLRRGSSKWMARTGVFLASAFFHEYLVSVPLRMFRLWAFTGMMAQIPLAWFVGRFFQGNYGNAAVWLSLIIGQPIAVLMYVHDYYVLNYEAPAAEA

Mus musculus [13] = test: as §2, with “dosing and co-treated with 30 mg/kg for DGAT1 inhibitor-12 and 10 mg/kg for DGAT2 inhibitor-13” for “dosing”; assay type: functional, organism-based; how it was run: as §5
Mus musculus [14] = test: as §4, with “dosing” for “dosing and co-treated with 30 mg/kg for DGAT1 inhibitor-12 and 10 mg/kg for DGAT2 inhibitor-13”; assay type: functional, organism-based; how it was run: as §3
[15] = biological target: T4, Peroxisome proliferator-activated receptor gamma (Homo sapiens, UniProt P37231); test: Inhibition of PPARgamma (unknown origin)
T4 sequence (P37231 whole entry): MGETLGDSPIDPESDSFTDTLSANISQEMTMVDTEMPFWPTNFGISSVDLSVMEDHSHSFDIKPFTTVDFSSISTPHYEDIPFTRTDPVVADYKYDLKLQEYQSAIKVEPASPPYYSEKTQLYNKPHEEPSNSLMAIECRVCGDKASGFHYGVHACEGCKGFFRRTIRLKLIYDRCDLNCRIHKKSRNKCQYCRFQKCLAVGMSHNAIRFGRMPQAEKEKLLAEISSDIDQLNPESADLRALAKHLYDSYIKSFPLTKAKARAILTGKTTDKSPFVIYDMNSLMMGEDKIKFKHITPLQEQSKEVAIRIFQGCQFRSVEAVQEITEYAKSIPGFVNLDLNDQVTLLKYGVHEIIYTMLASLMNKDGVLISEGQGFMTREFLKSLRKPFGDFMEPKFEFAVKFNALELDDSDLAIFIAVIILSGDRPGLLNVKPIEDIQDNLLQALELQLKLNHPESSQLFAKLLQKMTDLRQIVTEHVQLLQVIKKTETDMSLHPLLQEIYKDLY

[16] = Systemic clearance in mouse at 1 mg/kg, iv; assay type: ADME, organism-based; conditions: in vivo; how it was run: as §1
Cytochrome P450 2C8 = biological target: T5, Cytochrome P450 2C8 (Homo sapiens, UniProt P10632); test: Inhibition of human CYP2C8; assay type: ADME
T5 sequence (P10632 whole entry): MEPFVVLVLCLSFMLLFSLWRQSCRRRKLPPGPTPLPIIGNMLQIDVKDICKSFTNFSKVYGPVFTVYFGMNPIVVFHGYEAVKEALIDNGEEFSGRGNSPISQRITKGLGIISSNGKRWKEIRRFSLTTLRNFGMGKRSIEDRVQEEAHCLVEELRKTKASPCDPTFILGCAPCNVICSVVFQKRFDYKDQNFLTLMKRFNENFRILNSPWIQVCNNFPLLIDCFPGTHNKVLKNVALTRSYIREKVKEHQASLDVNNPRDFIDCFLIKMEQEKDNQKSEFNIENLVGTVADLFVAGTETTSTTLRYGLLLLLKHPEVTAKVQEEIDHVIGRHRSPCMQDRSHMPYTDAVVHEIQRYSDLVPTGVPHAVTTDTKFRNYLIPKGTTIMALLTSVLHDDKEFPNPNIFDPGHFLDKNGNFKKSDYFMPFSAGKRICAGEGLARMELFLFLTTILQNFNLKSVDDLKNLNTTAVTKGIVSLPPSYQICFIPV

[17] = AUClast in mouse at 5 mg/kg, po; assay type: ADME, organism-based; design: dose 5 mg/kg, route oral, time 0 - last; conditions: in vivo
[18] = Half life in mouse at 1 mg/kg, iv; assay type: ADME, organism-based; conditions: in vivo; how it was run: as §1
CYP2C9 = CYP2C9 (Homo sapiens, UniProt P11712); test: Inhibition of CYP2C9 (unknown origin) at 3 uM; assay type: ADME
Chain of CYP2C9 (P11712 whole entry): as the sequence (P11712 whole entry) above

CYP2C8 = biological target: T6, CYP2C8 (Homo sapiens, UniProt P10632); test: Inhibition of CYP2C8 (unknown origin) at 3 uM; assay type: ADME
T6 sequence (P10632 whole entry): T5 sequence (P10632 whole entry)

COc1cccc(CC(=O)N2Cc3ccc(S(=O)(=O)Nc4cnn(C5COC5)n4)cc3C2)c1
Papp [1]: 3 ×10⁻⁶ cm/s
microsomal CLint [2]: < 8 µL/min/mg
logD [3]: 0.2

COc1cccc(CC(=O)N2Cc3ccc(S(=O)(=O)Nc4cnn(C)n4)cc3C2)c1
Papp [1]: 1 ×10⁻⁶ cm/s
microsomal CLint [2]: < 8 µL/min/mg
logD [3]: 0.2

COc1cccc(CC(=O)N2Cc3ccc(S(=O)(=O)Nc4cnn(C5CCC5)n4)cc3C2)c1
IC50 [4]: > 100 µM
inhibition (INH) (Cytochrome P450 3A4): Not Active
Papp [1]: 12 ×10⁻⁶ cm/s
Activity [5]: Non-toxic
inhibition (INH) (Cytochrome P450 1A2): Not Active
inhibition (INH) (Cytochrome P450 2C9): Not Active
Vd [6]: 0.17 L/kg
inhibition (INH) [7]: Not Active
bioavailability [8]: 74%
Activity (Mus musculus [9]): inactive
microsomal CLint [2]: 22 µL/min/mg
Cmax [10]: 9300 ng/mL
inhibition (INH) (Cytochrome P450 2D6): Not Active
Activity (Salmonella typhimurium): Non-toxic
inhibition (Mus musculus [11]): Active
logD [3]: 1.7
Activity (HepG2): Non-toxic
IC50 [12]: > 50 µM
Activity (Mus musculus [13]): inactive
inhibition (Mus musculus [14]): inactive
IC50 [15]: 4 µM
clearance [16]: 1.4 mL/min/kg
inhibition (INH) (Cytochrome P450 2C8): Not Active
AUC(0-t) [17]: 27000 ng·h/mL
half-life [18]: 1.4 h

COc1cccc(CC(=O)N2Cc3ccc(S(=O)(=O)NCCc4cccc(F)c4)cc3C2)c1
IC50 [4]: > 40 µM
Papp [1]: 8 ×10⁻⁶ cm/s
microsomal CLint [2]: > 320 µL/min/mg
logD [3]: 3.6
inhibition at 3 µM (CYP2C9): 35%
IC50 [12]: 31 µM
inhibition at 3 µM (CYP2C8): 29%

COc1cccc(CC(=O)N2Cc3ccc(S(=O)(=O)Nc4cnn(C(C)C)n4)cc3C2)c1
Papp [1]: 25 ×10⁻⁶ cm/s
microsomal CLint [2]: < 8 µL/min/mg
logD [3]: 1.4
